How the values were obtained:
[1] = biological target: T1, Dual specificity mitogen-activated protein kinase kinase 5 (Homo sapiens) (UniProt Q13163); assay: Inhibition of EGF-induced MEK5-mediated ERK5 phosphorylation in human HEK293 cells at 10 uM treated after 30 mins EGF challenge measured after 30 mins by Western blot analysis relative to control; assay type: cell-based; set-up: scale not given: the % may be the effect or the level left
T1 sequence (whole entry): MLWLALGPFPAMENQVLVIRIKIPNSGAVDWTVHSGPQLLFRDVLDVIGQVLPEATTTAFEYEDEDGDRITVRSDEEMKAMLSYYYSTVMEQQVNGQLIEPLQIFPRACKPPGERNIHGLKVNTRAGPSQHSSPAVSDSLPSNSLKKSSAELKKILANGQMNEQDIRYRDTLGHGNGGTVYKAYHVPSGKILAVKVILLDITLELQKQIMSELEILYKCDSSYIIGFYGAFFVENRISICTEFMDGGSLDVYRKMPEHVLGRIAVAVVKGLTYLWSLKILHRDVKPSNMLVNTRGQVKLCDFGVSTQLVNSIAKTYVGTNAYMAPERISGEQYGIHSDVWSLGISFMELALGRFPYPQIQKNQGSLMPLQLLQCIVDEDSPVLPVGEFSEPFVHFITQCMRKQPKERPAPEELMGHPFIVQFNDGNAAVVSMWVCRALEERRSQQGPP
Procedure, shortened: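 HEK293 cells were grown in medium with 10% heat-inactivated FBS and 0.5% penicillin/streptomycin at 37 °C, 5% CO2. They were stimulated with 50 ng/mL EGF, then given 10 µM compound (final) 30 min later, and lysed 30 min after that in 1% Triton buffer. 60 µg protein was run on 10% SDS gels and blotted for pERK1/2 (1:1000) or pERK5 (1:500).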

CCRF-CEM = assay: Cytotoxicity against human CCRF-CEM cells at 10 uM assessed as cell growth relative to control; assay type: functional; conditions: read-out: Activity
HL-60(TB) = assay: Cytotoxicity against human HL-60(TB) cells at 10 uM assessed as cell growth relative to control; assay type: functional; conditions: read-out: Activity
K562 = assay: Cytotoxicity against human K562 cells at 10 uM assessed as cell growth relative to control; assay type: functional; conditions: read-out: Activity
MOLT-4 = assay: Cytotoxicity against human MOLT4 cells at 10 uM assessed as cell growth relative to control; assay type: functional; conditions: read-out: Activity
[2] = Cytotoxicity against human […] cells at 10 uM assessed as cell growth relative to control; assay type: functional; conditions: read-out: Activity
SR = assay: Cytotoxicity against human SR cells at 10 uM assessed as cell growth relative to control; assay type: functional; conditions: read-out: Activity
A549 = assay: Cytotoxicity against human A549 cells at 10 uM assessed as cell growth relative to control; assay type: functional; conditions: read-out: Activity
EKVX = assay: Cytotoxicity against human EKVX cells at 10 uM assessed as cell growth relative to control; assay type: functional; conditions: read-out: Activity
HOP-62 = assay: Cytotoxicity against human HOP62 cells at 10 uM assessed as cell growth relative to control; assay type: functional; conditions: read-out: Activity
HOP-92 = assay: Cytotoxicity against human HOP92 cells at 10 uM assessed as cell growth relative to control; assay type: functional; conditions: read-out: Activity
NCI-H226 = assay: Cytotoxicity against human NCI-H226 cells at 10 uM assessed as cell growth relative to control; assay type: functional; conditions: read-out: Activity
NCI-H23 = assay: Cytotoxicity against human NCI-H23 cells at 10 uM assessed as cell growth relative to control; assay type: functional; conditions: read-out: Activity
NCI-H322M = assay: Cytotoxicity against human NCI-H322M cells at 10 uM assessed as cell growth relative to control; assay type: functional; conditions: read-out: Activity
NCI-H460 = assay: Cytotoxicity against human NCI-H460 cells at 10 uM assessed as cell growth relative to control; assay type: functional; conditions: read-out: Activity
NCI-H522 = assay: Cytotoxicity against human NCI-H522 cells at 10 uM assessed as cell growth relative to control; assay type: functional; conditions: read-out: Activity
COLO 205 = assay: Cytotoxicity against human COLO205 cells at 10 uM assessed as cell growth relative to control; assay type: functional; conditions: read-out: Activity
HCC 2998 = assay: Cytotoxicity against human HCC2998 cells at 10 uM assessed as cell growth relative to control; assay type: functional; conditions: read-out: Activity
HCT-116 = assay: Cytotoxicity against human HCT116 cells at 10 uM assessed as cell growth relative to control; assay type: functional; conditions: read-out: Activity
HCT-15 = assay: Cytotoxicity against human HCT15 cells at 10 uM assessed as cell growth relative to control; assay type: functional; conditions: read-out: Activity
HT-29 = assay: Cytotoxicity against human HT-29 cells at 10 uM assessed as cell growth relative to control; assay type: functional; conditions: read-out: Activity
KM12 = assay: Cytotoxicity against human KM12 cells at 10 uM assessed as cell growth relative to control; assay type: functional; conditions: read-out: Activity
SW-620 = assay: Cytotoxicity against human SW620 cells at 10 uM assessed as cell growth relative to control; assay type: functional; conditions: read-out: Activity
SF-268 = assay: Cytotoxicity against human SF268 cells at 10 uM assessed as cell growth relative to control; assay type: functional; conditions: read-out: Activity
SF-295 = assay: Cytotoxicity against human SF295 cells at 10 uM assessed as cell growth relative to control; assay type: functional; conditions: read-out: Activity
SF-539 = assay: Cytotoxicity against human SF539 cells at 10 uM assessed as cell growth relative to control; assay type: functional; conditions: read-out: Activity
SNB-19 = assay: Cytotoxicity against human SNB19 cells at 10 uM assessed as cell growth relative to control; assay type: functional; conditions: read-out: Activity
SNB-75 = assay: Cytotoxicity against human SNB75 cells at 10 uM assessed as cell growth relative to control; assay type: functional; conditions: read-out: Activity
U-251 = assay: Cytotoxicity against human U251 cells at 10 uM assessed as cell growth relative to control; assay type: functional; conditions: read-out: Activity
LOX IMVI = assay: Cytotoxicity against human LOXIMVI cells at 10 uM assessed as cell growth relative to control; assay type: functional; conditions: read-out: Activity
Malme-3M = assay: Cytotoxicity against human MALME-3M cells at 10 uM assessed as cell growth relative to control; assay type: functional; conditions: read-out: Activity
M14 = assay: Cytotoxicity against human M14 cells at 10 uM assessed as cell growth relative to control; assay type: functional; conditions: read-out: Activity
MDA-MB-435 = assay: Cytotoxicity against human MDA-MB-435 cells at 10 uM assessed as cell growth relative to control; assay type: functional; conditions: read-out: Activity
SK-MEL-2 = assay: Cytotoxicity against human SK-MEL-2 cells at 10 uM assessed as cell growth relative to control; assay type: functional; conditions: read-out: Activity
SK-MEL-28 = assay: Cytotoxicity against human SK-MEL-28 cells at 10 uM assessed as cell growth relative to control; assay type: functional; conditions: read-out: Activity
SK-MEL-5 = assay: Cytotoxicity against human SK-MEL-5 cells at 10 uM assessed as cell growth relative to control; assay type: functional; conditions: read-out: Activity
UACC-257 = assay: Cytotoxicity against human UACC257 cells at 10 uM assessed as cell growth relative to control; assay type: functional; conditions: read-out: Activity
UACC-62 = assay: Cytotoxicity against human UACC62 cells at 10 uM assessed as cell growth relative to control; assay type: functional; conditions: read-out: Activity
IGROV-1 = assay: Cytotoxicity against human IGROV1 cells at 10 uM assessed as cell growth relative to control; assay type: functional; conditions: read-out: Activity
OVCAR-3 = assay: Cytotoxicity against human OVCAR-3 cells at 10 uM assessed as cell growth relative to control; assay type: functional; conditions: read-out: Activity
OVCAR-4 = assay: Cytotoxicity against human OVCAR4 cells at 10 uM assessed as cell growth relative to control; assay type: functional; conditions: read-out: Activity
OVCAR-5 = assay: Cytotoxicity against human OVCAR5 cells at 10 uM assessed as cell growth relative to control; assay type: functional; conditions: read-out: Activity
OVCAR-8 = assay: Cytotoxicity against human OVCAR8 cells at 10 uM assessed as cell growth relative to control; assay type: functional; conditions: read-out: Activity
SK-OV-3 = assay: Cytotoxicity against human SKOV3 cells at 10 uM assessed as cell growth relative to control; assay type: functional; conditions: read-out: Activity
786-0 = assay: Cytotoxicity against human 786-0 cells at 10 uM assessed as cell growth relative to control; assay type: functional; conditions: read-out: Activity
A498 = assay: Cytotoxicity against human A498 cells at 10 uM assessed as cell growth relative to control; assay type: functional; conditions: read-out: Activity
ACHN = assay: Cytotoxicity against human ACHN cells at 10 uM assessed as cell growth relative to control; assay type: functional; conditions: read-out: Activity
CAKI-1 = assay: Cytotoxicity against human Caki1 cells at 10 uM assessed as cell growth relative to control; assay type: functional; conditions: read-out: Activity
RXF 393 = assay: Cytotoxicity against human RXF393 cells at 10 uM assessed as cell growth relative to control; assay type: functional; conditions: read-out: Activity
SN12C = assay: Cytotoxicity against human SN12C cells at 10 uM assessed as cell growth relative to control; assay type: functional; conditions: read-out: Activity
TK-10 = assay: Cytotoxicity against human TK10 cells at 10 uM assessed as cell growth relative to control; assay type: functional; conditions: read-out: Activity
UO-31 = assay: Cytotoxicity against human UO31 cells at 10 uM assessed as cell growth relative to control; assay type: functional; conditions: read-out: Activity
DU-145 = assay: Cytotoxicity against human DU145 cells at 10 uM assessed as cell growth relative to control; assay type: functional; conditions: read-out: Activity
MCF7 = assay: Cytotoxicity against human MCF7 cells at 10 uM assessed as cell growth relative to control; assay type: functional; conditions: read-out: Activity
MDA-MB-231 = assay: Cytotoxicity against human MDA-MB-231 cells at 10 uM assessed as cell growth relative to control; assay type: functional; conditions: read-out: Activity
[3] = Cytotoxicity against human Hs 578T cells at 10 uM assessed as cell growth relative to control; assay type: functional; conditions: read-out: Activity
BT-549 = assay: Cytotoxicity against human BT549 cells at 10 uM assessed as cell growth relative to control; assay type: functional; conditions: read-out: Activity
T47D = assay: Cytotoxicity against human T47D cells at 10 uM assessed as cell growth relative to control; assay type: functional; conditions: read-out: Activity
MDA-MB-468 = assay: Cytotoxicity against human MDA-MB-468 cells at 10 uM assessed as cell growth relative to control; assay type: functional; conditions: read-out: Activity
NCI/ADR-RES = assay: Cytotoxicity against human NCI/ADR-RES cells at 10 uM assessed as cell growth relative to control; assay type: functional; conditions: read-out: Activity

c1ccc(CNc2cc(Cc3ccccc3)cc3c2ncn3C2CCCC2)cc1
Activity [1]: 78%

COc1cc(NCc2ccccc2)c2ncn(C(C)C)c2c1
growth at 10 µM (CCRF-CEM): 93.9%
growth at 10 µM (HL-60(TB)): 50.3%
growth at 10 µM (K562): 64.2%
growth at 10 µM (MOLT-4): 78.7%
growth at 10 µM [2]: 71.5%
growth at 10 µM (SR): 51.7%
growth at 10 µM (A549): 110%
growth at 10 µM (EKVX): 93.9%
growth at 10 µM (HOP-62): 101%
growth at 10 µM (HOP-92): 84.5%
growth at 10 µM (NCI-H226): 97.1%
growth at 10 µM (NCI-H23): 91.1%
growth at 10 µM (NCI-H322M): 115%
growth at 10 µM (NCI-H460): 107%
growth at 10 µM (NCI-H522): 87%
growth at 10 µM (COLO 205): 118%
growth at 10 µM (HCC 2998): 104%
growth at 10 µM (HCT-116): 103%
growth at 10 µM (HCT-15): 97.9%
growth at 10 µM (HT-29): 109%
growth at 10 µM (KM12): 104%
growth at 10 µM (SW-620): 146%
growth at 10 µM (SF-268): 125%
growth at 10 µM (SF-295): 138%
growth at 10 µM (SF-539): 96.2%
growth at 10 µM (SNB-19): 90.7%
growth at 10 µM (SNB-75): 92.3%
growth at 10 µM (U-251): 103%
growth at 10 µM (LOX IMVI): 115%
growth at 10 µM (Malme-3M): 49.2%
growth at 10 µM (M14): 109%
growth at 10 µM (MDA-MB-435): 122%
growth at 10 µM (SK-MEL-2): 91.6%
growth at 10 µM (SK-MEL-28): 125%
growth at 10 µM (SK-MEL-5): 122%
growth at 10 µM (UACC-257): 105%
growth at 10 µM (UACC-62): 97.3%
growth at 10 µM (IGROV-1): 92.5%
growth at 10 µM (OVCAR-3): 103%
growth at 10 µM (OVCAR-4): 80.6%
growth at 10 µM (OVCAR-5): 97.2%
growth at 10 µM (OVCAR-8): 98.7%
growth at 10 µM (SK-OV-3): 110%
growth at 10 µM (786-0): 96.8%
growth at 10 µM (A498): 106%
growth at 10 µM (ACHN): 105%
growth at 10 µM (CAKI-1): 97.2%
growth at 10 µM (RXF 393): 91.2%
growth at 10 µM (SN12C): 104%
growth at 10 µM (TK-10): 136%
growth at 10 µM (UO-31): 83.2%
growth at 10 µM (DU-145): 136%
growth at 10 µM (MCF7): 5.8%
growth at 10 µM (MDA-MB-231): 111%
growth at 10 µM [3]: 174%
growth at 10 µM (BT-549): 55.6%
growth at 10 µM (T47D): 80.1%
growth at 10 µM (MDA-MB-468): 36.5%
growth at 10 µM (NCI/ADR-RES): 96.5%

Source: ChEMBL document CHEMBL1158563, “Identification of benzimidazole-based inhibitors of the mitogen activated kinase-5 signaling pathway” (2010)
